Results: ChEMBL document CHEMBL3112554, “Discovery of simplified N²-substituted pyrazolo[3,4-d]pyrimidine derivatives as novel adenosine receptor antagonists: efficient synthetic approaches, biological evaluations and molecular docking studies” (Bioorg Med Chem, 2014)
pKi: −log10 of the molar value.

Assays:
Adenosine receptor A1 = molecular target: T1, Adenosine receptor A1 (Homo sapiens, UniProt P30542); experiment: Displacement of [3H]-CCPA from human adenosine A1 receptor expressed in CHO cells after 3 hrs by topcount scintillation counting analysis; type: cell-based
T1 sequence (P30542 whole entry): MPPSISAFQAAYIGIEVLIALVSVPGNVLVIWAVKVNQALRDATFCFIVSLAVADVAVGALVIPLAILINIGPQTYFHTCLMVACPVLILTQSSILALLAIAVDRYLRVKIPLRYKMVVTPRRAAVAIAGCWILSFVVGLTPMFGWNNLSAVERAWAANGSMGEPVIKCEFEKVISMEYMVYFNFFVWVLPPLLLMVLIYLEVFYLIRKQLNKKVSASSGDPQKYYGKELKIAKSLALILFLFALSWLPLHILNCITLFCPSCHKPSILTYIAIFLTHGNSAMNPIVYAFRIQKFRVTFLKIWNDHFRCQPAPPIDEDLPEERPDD
Outline: (§1)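 Radioligand binding to membranes from CHO cells expressing the human receptor, run for 3 h at room temperature. Radioligands were [3H]CCPA for hA1, [3H]NECA for hA2A and [3H]HEMADO for hA3. Nonspecific binding was defined with 1 mM theophylline (hA1) or 100 µM R-PIA (hA2A, hA3). Bound ligand was separated by GF/B filtration and counted. Ki came from nonlinear fitting of competition curves using Cheng-Prusoff, as geometric means of n = 3–6 with 95% CI.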

Adenosine receptor A2a = Adenosine receptor A2a (Homo sapiens, UniProt P29274); experiment: Displacement of [3H]-NECA from human adenosine A2A receptor expressed in CHO cells after 3 hrs by topcount scintillation counting analysis; type: cell-based; outline: as §1
Adenosine receptor A2b = molecular target: T2, Adenosine receptor A2b (Homo sapiens, UniProt P29275); experiment: Antagonist activity at human adenosine A2B receptor expressed in CHO cells assessed as inhibition of NECA-induced adenylyl cyclase activity after 20 mins in presence of [alpha-32P]ATP; type: functional, cell-based
T2 sequence (P29275 whole entry): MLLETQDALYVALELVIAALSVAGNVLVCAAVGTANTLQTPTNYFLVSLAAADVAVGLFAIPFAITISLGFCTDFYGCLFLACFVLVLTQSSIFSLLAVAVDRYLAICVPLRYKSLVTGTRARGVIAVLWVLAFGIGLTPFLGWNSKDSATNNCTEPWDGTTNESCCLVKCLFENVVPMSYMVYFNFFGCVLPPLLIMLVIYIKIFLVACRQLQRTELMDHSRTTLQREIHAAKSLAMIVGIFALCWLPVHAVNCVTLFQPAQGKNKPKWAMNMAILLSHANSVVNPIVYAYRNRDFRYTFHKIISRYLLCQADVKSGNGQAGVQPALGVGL
Outline: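 Membranes from CHO cells transfected with the human A2B receptor were incubated for 20 min with 100 nM NECA, 150,000 cpm [α-32P]ATP and test compound at several concentrations. The incubation mixture contained no EGTA and no NaCl. Ki was derived from concentration-dependent inhibition of NECA-stimulated adenylyl cyclase activity (n = 3–6).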

Adenosine receptor A3 = molecular target: T3, Adenosine receptor A3 (Homo sapiens, UniProt P0DMS8); experiment: Displacement of [3H]-HEMADO from human adenosine A3 receptor expressed in CHO cells after 3 hrs by topcount scintillation counting analysis; type: cell-based; outline: as §1
T3 sequence (P0DMS8 whole entry): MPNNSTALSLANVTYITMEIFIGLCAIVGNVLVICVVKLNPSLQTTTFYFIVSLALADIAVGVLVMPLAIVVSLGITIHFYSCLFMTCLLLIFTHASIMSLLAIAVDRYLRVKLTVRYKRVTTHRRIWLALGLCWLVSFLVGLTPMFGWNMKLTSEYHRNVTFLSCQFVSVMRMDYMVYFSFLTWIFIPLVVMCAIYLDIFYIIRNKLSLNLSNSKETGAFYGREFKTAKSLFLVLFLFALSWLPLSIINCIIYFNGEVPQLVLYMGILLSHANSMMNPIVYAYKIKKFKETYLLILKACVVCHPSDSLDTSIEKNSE

Homo sapiens [1] = species on record: Homo sapiens; experiment: Selectivity ratio of Ki for human adenosine A2A receptor to Ki for human adenosine A3 receptor
Outline: (§2)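 Ratios of Ki values from displacement assays in CHO cells (3 h, room temperature). The hA1 Ki ([3H]CCPA) or the hA2A Ki ([3H]NECA) was divided by the hA3 Ki ([3H]HEMADO). Each Ki is a geometric mean of n = 3–6.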

[2] = molecular target: Adenosine receptors; A1 & A3 (Homo sapiens) (UniProt P30542+P0DMS8); experiment: Selectivity ratio of Ki for human adenosine A1 receptor to Ki for human adenosine A3 receptor; outline: as §2
Homo sapiens [3] = species on record: Homo sapiens; experiment: Selectivity ratio of Ki for human adenosine A3 receptor to Ki for human adenosine A2A receptor
Homo sapiens [4] = species on record: Homo sapiens; experiment: Selectivity ratio of Ki for human adenosine A1 receptor to Ki for human adenosine A2A receptor

Adenosine receptor A2a, sequence (P29274 whole entry): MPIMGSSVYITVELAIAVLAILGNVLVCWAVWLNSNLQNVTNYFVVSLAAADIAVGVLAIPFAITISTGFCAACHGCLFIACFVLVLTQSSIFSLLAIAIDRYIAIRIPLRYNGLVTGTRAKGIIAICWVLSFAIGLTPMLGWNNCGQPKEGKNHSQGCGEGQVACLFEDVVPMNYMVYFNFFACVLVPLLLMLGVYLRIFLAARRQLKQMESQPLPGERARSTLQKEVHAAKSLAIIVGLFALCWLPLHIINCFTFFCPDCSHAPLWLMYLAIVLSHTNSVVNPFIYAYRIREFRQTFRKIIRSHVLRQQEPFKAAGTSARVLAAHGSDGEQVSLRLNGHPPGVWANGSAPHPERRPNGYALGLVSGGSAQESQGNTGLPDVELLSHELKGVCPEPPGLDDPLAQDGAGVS

Compound	pKi (Adenosine receptor A1)	pKi (Adenosine receptor A2a)	pKi (Adenosine receptor A2b)	pKi (Adenosine receptor A3)	Ratio Ki (Homo sapiens [1])	Ratio Ki [2]	Ratio Ki (Homo sapiens [3])	Ratio Ki (Homo sapiens [4])
Cn1cc2c(Cl)nc(N)nc2n1	4.53	5.04	< 4.70	< 4.00	> 0.09			
Cn1cc2c(Cl)nc(N(C(=O)c3ccccc3)C(=O)c3ccccc3)nc2n1	< 4.22	4.76	< 4.70	5.15	2.4	> 8.4		
CCOC(=O)c1nc(NC(=O)c2ccc(C(F)(F)F)cc2)nc2nn(CC(C)(C)C)cc12	< 4.00	< 4.00	< 4.70	5.89	> 77	> 77		
O=C(Cc1ccccc1)Nc1nc(Cl)c2cn(CCc3ccccc3)nc2n1	5.19	5.07	< 4.70	4.94	0.7	0.5		
Nc1nc(Cl)c2cn(CCc3ccccc3)nc2n1	5.37	5.43	< 4.70	< 4.00	> 0.03			
CC(C)(C)Cn1cc2c(Cl)nc(N(C(=O)c3ccccc3)C(=O)c3ccccc3)nc2n1	< 4.00	< 4.00	< 4.70	5.19	> 15.3	> 15.3		
CC(C)(C)Cn1cc2c(Cl)nc(NC(=O)c3ccc(F)cc3)nc2n1	4.78	5.66	< 5.00	5.23	0.3	2.7		
O=C(Nc1nc(Cl)c2cn(CCc3ccccc3)nc2n1)c1ccccc1	5.42	5.51	< 4.70	5.07	0.3	0.4		
Cc1ccc(C(=O)Nc2nc(Cl)c3cn(C)nc3n2)cc1	< 4.00	4.92	< 4.70	4.87	0.8	> 7.4		
Cn1cc2c(Cl)nc(NC(=O)c3ccc(F)cc3)nc2n1	< 4.00	4.69	< 4.70	4.50	0.6	> 3.1		
CC(C)n1cc2c(Cl)nc(NC(=O)c3ccc(C(F)(F)F)cc3)nc2n1	4.86	5.57	< 4.70	4.99	0.2	1.3		
Cc1ccc(C(=O)Nc2nc(Cl)c3cn(CCc4ccccc4)nc3n2)cc1	4.97	5.00	< 4.70	5.82	6.6	7.2		
Cn1cc2c(Cl)nc(NC(=O)Cc3ccccc3)nc2n1	4.79	4.52	< 4.70	5.18	4.5	2.4		
Cc1ccc(C(=O)Nc2nc(Cl)c3cn(C(C)C)nc3n2)cc1	5.39	5.96	< 4.70	< 4.00	0.01		91	
O=C(Nc1nc(Cl)c2cn(CCc3ccccc3)nc2n1)c1ccc(F)cc1	5.57	5.69	< 4.70	< 4.00	0.02	0.02	> 50	
O=C(c1ccccc1)N(C(=O)c1ccccc1)c1nc(Cl)c2cn(CCc3ccccc3)nc2n1	< 4.00	5.27	< 4.70	5.54	2	> 34.5		
CC(C)n1cc2c(Cl)nc(NC(=O)Cc3ccccc3)nc2n1	5.72	5.33	< 5.00	4.57	0.17	0.07		
CC(C)(C)Cn1cc2c(Cl)nc(NC(=O)c3ccc(C(F)(F)F)cc3)nc2n1	< 4.00	< 4.00	< 4.70	5.18	> 15	> 15		
CC(C)n1cc2c(Cl)nc(N)nc2n1	5.05	5.48	< 5.00	< 4.00	0.03			
CC(C)(C)Cn1cc2c(Cl)nc(NC(=O)Cc3ccccc3)nc2n1	4.50	4.63	< 4.70	4.96	2.1	2.9		
O=C(Nc1nc(Cl)c2cn(CCc3ccccc3)nc2n1)c1ccc(C(F)(F)F)cc1	< 4.22	4.79	< 4.70	5.55	5.8	> 21.4		
Cn1cc2c(Cl)nc(NC(=O)c3ccccc3)nc2n1	< 4.00	4.62	< 4.70	4.63	1	> 4.2		
CC(C)(C)Cn1cc2c(Cl)nc(N)nc2n1	4.92	5.39	< 5.00	< 4.22	> 0.6			
CC(C)n1cc2c(Cl)nc(NC(=O)c3ccc(F)cc3)nc2n1	5.47	5.80	< 4.70	< 4.22	> 0.02		> 37	
Cc1ccc(C(=O)Nc2nc(Cl)c3cn(CC(C)(C)C)nc3n2)cc1	4.95	5.68	< 5.00	5.30	0.4	2.2		
CCOC(=O)c1nc(NC(=O)c2ccc(C)cc2)nc2nn(CC(C)(C)C)cc12	< 4.00	< 4.00	< 4.70	6.05	> 111	> 111		
CC(C)n1cc2c(Cl)nc(N(C(=O)c3ccccc3)C(=O)c3ccccc3)nc2n1	5.10	6.10	< 4.70	5.17	0.1	1.1	8	9.9
CC(C)(C)Cn1cc2c(Cl)nc(NC(=O)c3ccccc3)nc2n1	4.96	5.46	≤ 5.00	4.52	0.1	0.3		
CC(C)n1cc2c(Cl)nc(NC(=O)c3ccccc3)nc2n1	4.71	5.34	< 4.70	4.89	0.3	1.5		
Cn1cc2c(Cl)nc(NC(=O)c3ccc(C(F)(F)F)cc3)nc2n1	< 4.00	4.59	< 4.70	4.47	0.7	> 2.9		
